{
  "source": "ChEMBL document CHEMBL4052637",
  "about": "“Discovery and Characterization of R/S-N-3-Cyanophenyl-N'-(6-tert-butoxycarbonylamino-3,4-dihydro-2,2-dimethyl-2H-1-benzopyran-4-yl)urea, a New Histone Deacetylase Class III Inhibitor Exerting Antiproliferative Activity against Cancer Cell Lines” (J Med Chem, 2017)",
  "key": {"KB-HU": {"system": "KB-HU", "assay": "Antiproliferative activity against human KB-HU cells overexpressing ribonucleotide reductase subunit 2 after 72 hrs by MTT assay", "type": "functional, cell-based", "outline": "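MTT assay: cells in RPMI 1640 with 10% heat-inactivated FCS at 37 °C and 5% CO2 were seeded 24 h before treatment. They were exposed 72 h to compound at 0.01–100 μM, with DMSO as solvent.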"}, "[1]": {"molecular_target": "Protein deacetylase HDAC6 (Homo sapiens) (UniProt Q9UBN7)", "sequence (Q9UBN7 whole entry)": "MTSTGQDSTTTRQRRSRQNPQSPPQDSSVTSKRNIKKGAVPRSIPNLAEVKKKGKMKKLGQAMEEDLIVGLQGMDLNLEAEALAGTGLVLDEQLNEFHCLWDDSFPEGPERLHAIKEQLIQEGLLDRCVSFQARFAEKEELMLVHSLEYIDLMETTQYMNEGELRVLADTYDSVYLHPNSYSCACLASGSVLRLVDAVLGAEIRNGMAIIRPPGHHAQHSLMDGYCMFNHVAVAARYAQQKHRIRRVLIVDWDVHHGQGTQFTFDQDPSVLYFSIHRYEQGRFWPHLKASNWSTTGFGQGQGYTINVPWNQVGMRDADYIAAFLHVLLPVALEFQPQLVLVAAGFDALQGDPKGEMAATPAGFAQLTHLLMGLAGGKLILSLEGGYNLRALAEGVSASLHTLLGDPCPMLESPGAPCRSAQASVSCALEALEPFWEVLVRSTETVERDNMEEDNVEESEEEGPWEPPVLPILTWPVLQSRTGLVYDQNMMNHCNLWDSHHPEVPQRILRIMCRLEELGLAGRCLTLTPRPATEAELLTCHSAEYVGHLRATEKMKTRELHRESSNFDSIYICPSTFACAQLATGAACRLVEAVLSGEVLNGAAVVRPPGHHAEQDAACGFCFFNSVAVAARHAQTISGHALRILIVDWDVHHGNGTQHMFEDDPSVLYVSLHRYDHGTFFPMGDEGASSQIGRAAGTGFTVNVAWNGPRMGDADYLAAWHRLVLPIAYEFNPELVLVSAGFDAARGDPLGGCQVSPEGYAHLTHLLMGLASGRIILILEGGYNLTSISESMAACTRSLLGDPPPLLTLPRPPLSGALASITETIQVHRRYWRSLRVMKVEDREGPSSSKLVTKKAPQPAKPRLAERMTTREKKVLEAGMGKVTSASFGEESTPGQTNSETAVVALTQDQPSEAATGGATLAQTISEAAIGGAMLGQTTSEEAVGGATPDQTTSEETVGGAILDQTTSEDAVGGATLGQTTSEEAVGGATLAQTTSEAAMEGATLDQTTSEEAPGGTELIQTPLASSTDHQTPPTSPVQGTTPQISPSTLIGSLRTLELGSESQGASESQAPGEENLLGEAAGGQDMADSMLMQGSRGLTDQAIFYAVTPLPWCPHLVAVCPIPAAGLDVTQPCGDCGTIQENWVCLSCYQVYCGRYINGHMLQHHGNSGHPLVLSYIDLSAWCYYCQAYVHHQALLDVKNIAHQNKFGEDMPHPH", "assay": "Inhibition of His-tagged recombinant human HDAC6 expressed in baculovirus infected insect cells at 0.1 to 100 uM using Fluor-de-Lys-SIRT1 as substrate after 15 mins by fluorescence assay"}, "[2]": {"molecular_target": "Polyamine deacetylase HDAC10 (Homo sapiens) (UniProt Q969S8)", "sequence (Q969S8 whole entry)": "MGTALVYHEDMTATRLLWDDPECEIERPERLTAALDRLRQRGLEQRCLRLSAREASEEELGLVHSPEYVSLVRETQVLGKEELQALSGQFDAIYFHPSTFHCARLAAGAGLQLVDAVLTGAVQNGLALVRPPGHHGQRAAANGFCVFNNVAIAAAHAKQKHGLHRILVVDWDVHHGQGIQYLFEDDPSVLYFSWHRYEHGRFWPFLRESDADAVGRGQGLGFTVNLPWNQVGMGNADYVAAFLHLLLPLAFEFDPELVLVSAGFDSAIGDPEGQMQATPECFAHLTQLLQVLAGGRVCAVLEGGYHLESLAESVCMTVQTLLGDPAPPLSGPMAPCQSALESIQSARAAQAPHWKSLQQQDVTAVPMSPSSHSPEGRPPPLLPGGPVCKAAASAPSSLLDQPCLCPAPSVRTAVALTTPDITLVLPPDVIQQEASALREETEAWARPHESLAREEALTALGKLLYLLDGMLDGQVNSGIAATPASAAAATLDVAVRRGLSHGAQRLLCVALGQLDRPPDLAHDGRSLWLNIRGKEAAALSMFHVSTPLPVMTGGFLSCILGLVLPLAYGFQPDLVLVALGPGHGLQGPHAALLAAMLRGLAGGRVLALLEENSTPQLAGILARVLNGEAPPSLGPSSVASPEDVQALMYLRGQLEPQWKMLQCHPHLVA", "assay": "Inhibition of C-terminal His-tagged recombinant human HDAC10 expressed in baculovirus infected insect Sf9 cells at 0.1 to 100 uM using Fluor-de-Lys-SIRT1 as substrate after 15 mins by fluorescence assay"}, "[3]": {"molecular_target": "T1, NAD-dependent protein deacetylase sirtuin-1 (Homo sapiens) (UniProt Q96EB6)", "T1 sequence (whole entry)": "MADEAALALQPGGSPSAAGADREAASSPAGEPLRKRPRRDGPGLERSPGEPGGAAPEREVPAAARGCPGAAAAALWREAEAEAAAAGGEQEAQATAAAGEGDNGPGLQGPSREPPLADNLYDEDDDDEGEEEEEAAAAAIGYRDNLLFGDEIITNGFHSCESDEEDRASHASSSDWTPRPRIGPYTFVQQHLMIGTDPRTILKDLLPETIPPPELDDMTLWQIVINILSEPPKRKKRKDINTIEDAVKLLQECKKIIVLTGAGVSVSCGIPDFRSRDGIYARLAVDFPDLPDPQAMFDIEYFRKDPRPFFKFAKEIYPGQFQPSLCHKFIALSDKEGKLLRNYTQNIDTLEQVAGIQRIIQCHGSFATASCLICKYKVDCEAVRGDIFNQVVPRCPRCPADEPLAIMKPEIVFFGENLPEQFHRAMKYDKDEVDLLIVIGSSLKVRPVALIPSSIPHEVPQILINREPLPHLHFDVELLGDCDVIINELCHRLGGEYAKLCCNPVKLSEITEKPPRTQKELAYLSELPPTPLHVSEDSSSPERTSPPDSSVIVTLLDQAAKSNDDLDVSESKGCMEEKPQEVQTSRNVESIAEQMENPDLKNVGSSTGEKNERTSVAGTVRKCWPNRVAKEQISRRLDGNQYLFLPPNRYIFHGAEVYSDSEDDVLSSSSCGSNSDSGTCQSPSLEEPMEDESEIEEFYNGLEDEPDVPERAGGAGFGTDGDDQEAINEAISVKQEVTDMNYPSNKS", "assay": "Inhibition of SIRT1 in human U373 cells assessed as increase of histone H4 acetylation at 10 to 25 after 8 to 24 hrs by Western blotting method", "type": "cell-based"}, "[4]": {"molecular_target": "T1, NAD-dependent protein deacetylase sirtuin-1 (Homo sapiens)", "assay": "Inhibition of SIRT1 in human U373 cells assessed as increase of histone H3K56 acetylation at 10 to 25 after 8 to 24 hrs by Western blotting method", "type": "cell-based", "outline": "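Cells treated with the compound, then histone H3K56 acetylation assessed by Western blot on histone extracts; histone H1 or Coomassie staining as loading control.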"}, "U-373MG ATCC": {"system": "U-373MG ATCC", "assay": "Inhibition of spheroid forming capacity of human U373 cells assessed as decrease in surface area of tumor spheroids at 5 to 10 uM treated for 24 hrs measured after 96 hrs by bright field microscopic method", "type": "functional, cell-based", "outline": "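Spheroids formed from 1 × 10^3 cells in 25 μL. Cells were pretreated 24 h with compound then left untreated 96 h, or untreated spheroids were cultured 96 h with compound. Surface measured from bright-field images; volume in voxels from 3D plots after image segmentation. Mean ± SD of three independent experiments.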"}, "PBMC": {"system": "PBMC", "assay": "Cytotoxicity against human PBMC assessed as decrease in cell viability at 1 to 100 uM after 24 to 48 hrs", "type": "cell-based"}, "[5]": {"assay": "Induction of apoptosis in human U373 cells at 10 uM after 72 hrs by TUNEL method relative to control", "type": "functional, U-373MG ATCC"}, "[6]": {"molecular_target": "T1, NAD-dependent protein deacetylase sirtuin-1 (Homo sapiens)", "assay": "Inhibition of SIRT1 in human U373 cells assessed as increase of histone H4 acetylation at 1 uM after 8 hrs by Western blotting method relative to control", "type": "cell-based"}, "[7]": {"molecular_target": "T1, NAD-dependent protein deacetylase sirtuin-1 (Homo sapiens)", "assay": "Inhibition of SIRT1 in human U373 cells assessed as increase of histone H4 acetylation at 2.5 uM after 8 hrs by Western blotting method relative to control", "type": "cell-based"}, "[8]": {"molecular_target": "T1, NAD-dependent protein deacetylase sirtuin-1 (Homo sapiens)", "assay": "Inhibition of SIRT1 in human Hs683 cells assessed as increase of histone H4 acetylation at 1 uM after 8 hrs by Western blotting method relative to control", "type": "cell-based"}, "[9]": {"molecular_target": "T1, NAD-dependent protein deacetylase sirtuin-1 (Homo sapiens)", "assay": "Inhibition of SIRT1 in human Hs683 cells assessed as increase of histone H4 acetylation at 2.5 uM after 8 hrs by Western blotting method relative to control", "type": "cell-based"}, "[10]": {"molecular_target": "T1, NAD-dependent protein deacetylase sirtuin-1 (Homo sapiens)", "assay": "Inhibition of SIRT1 in human Hs683 cells assessed as increase of histone H4 acetylation at 5 uM after 8 hrs by Western blotting method relative to control", "type": "cell-based"}, "[11]": {"molecular_target": "T1, NAD-dependent protein deacetylase sirtuin-1 (Homo sapiens)", "assay": "Inhibition of SIRT1 in human Hs683 cells assessed as increase of histone H4 acetylation at 10 uM after 8 hrs by Western blotting method relative to control", "type": "cell-based"}, "Hs 683 [12]": {"system": "Hs 683", "assay": "Potency index, ratio of EX-527 IC50 to test compound IC50 for human Hs683 cells", "type": "functional"}, "Hs 683 [13]": {"system": "Hs 683", "assay": "Antiproliferative activity against human Hs683 cells transfected with SIRT1/2 siRNA at IC50 for MTT assay after 72 hrs by time-lapse videomicroscopy", "type": "functional, cell-based"}, "Hs 683 [14]": {"system": "Hs 683", "assay": "Cell cycle arrest in human Hs683 cells assessed as accumulation at G2/M phase at 2 uM after 24 to 48 hrs by propidium iodide staining-based flow cytometry", "type": "functional", "settings": "5.8 uM, in the assay text read “at 5.8 uM” for “at 2 uM”", "outline": "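Cells were exposed to compound at the IC50 for each line from the 72 h MTT assay, or to a reference HDAC inhibitor at 2 μM. Cell cycle distribution was analyzed after 24 and 48 h. Results are mean ± SD of three independent experiments, with p values against control cells.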"}, "A549": {"system": "A549", "assay": "Growth inhibition of human A549 cells after 48 hrs by SRB assay", "type": "functional", "settings": "A549, 48 h"}, "Malme-3M": {"system": "Malme-3M", "assay": "Growth inhibition of human MALME-3M cells after 48 hrs by SRB assay", "type": "functional"}, "M14": {"system": "M14", "assay": "Growth inhibition of human M14 cells after 48 hrs by SRB assay", "type": "functional", "settings": "M14, 48 h"}},
  "note": "Activity calls are given as the source filed them. The calls are words filed in the database; no cut-off is given here.",
  "data": [
    {"smiles": "CC(C)(C)OC(=O)Nc1ccc2c(c1)C(NC(=O)Nc1cccc(C#N)c1)CC(C)(C)O2", "note": "(stereo not given)", "values": [
      {"measurement": "Activity", "setting": "KB-HU", "result": "Active"},
      {"measurement": "inhibition", "setting": "[1]", "result": "inactive"},
      {"measurement": "inhibition", "setting": "[2]", "result": "inactive"},
      {"measurement": "inhibition", "setting": "[3]", "result": "Active"},
      {"measurement": "inhibition", "setting": "[4]", "result": "Active"},
      {"measurement": "inhibition", "setting": "U-373MG ATCC", "result": "Active"},
      {"measurement": "Activity", "setting": "PBMC", "result": "Non-Toxic"},
      {"measurement": "Activity", "setting": "[5]", "result": "<10", "unit": "%"},
      {"measurement": "fold change (FC)", "setting": "[6]", "result": 1.1},
      {"measurement": "fold change (FC)", "setting": "[7]", "result": 1},
      {"measurement": "fold change (FC)", "setting": "[8]", "result": 1.3},
      {"measurement": "fold change (FC)", "setting": "[9]", "result": 1.9},
      {"measurement": "fold change (FC)", "setting": "[10]", "result": 8.3},
      {"measurement": "fold change (FC)", "setting": "[11]", "result": 12},
      {"measurement": "Ratio IC50", "setting": "Hs 683 [12]", "result": 20},
      {"measurement": "Activity", "setting": "Hs 683 [13]", "result": "Active"},
      {"measurement": "Activity", "setting": "Hs 683 [14]", "result": "Active"},
      {"measurement": "GI50", "setting": "A549", "result": 2.75, "unit": "µM"},
      {"measurement": "GI50", "setting": "Malme-3M", "result": 4.07, "unit": "µM"},
      {"measurement": "GI50", "setting": "M14", "result": 4.17, "unit": "µM"}
    ]}
  ]
}
